Measured values: ChEMBL document CHEMBL3763017, “Synthesis and evaluation of dual antiplatelet activity of bispidine derivatives of N-substituted pyroglutamic acids” (Eur J Med Chem, 2016)
Calls of active or inactive are those of the source. The calls are words filed in the database; no cut-off is given here.

Columns and labels:
Mus musculus [1] = assay: Antithrombotic activity in Swiss albino mouse assessed as protection against collagen-epinephrine induced pulmonary thromboembolism at 30 umol/kg, po after 1 hr; assay type: functional
In short: (§1)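 Male Swiss albino mice (18–22 g) dosed orally in 0.5% carboxymethyl cellulose 1, 2, 4, 6, 12 or 24 h before challenge. Collagen (150 μg/ml) plus adrenaline (50 μg/ml) injected into the tail vein. Dead or hind-limb-paralysed mice counted over 15 min and expressed as % protection. Ten mice per drug group, five for vehicle.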

[2] = Antiplatelet activity in human platelet rich plasma assessed as inhibition of collagen-induced platelet aggregation at 30 uM preincubated for 5 mins followed by collagen stimulation by turbidimetry; assay type: functional
In short: (§2)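 Human PRP (1×10^8 platelets/ml) from healthy-donor blood spun at 1000 rpm for 10 min. Pre-treated 5 min with compound or 0.4% DMSO vehicle, then agonist added at 37 °C. Light-transmission aggregometry run at least 5–10 min; % aggregation calculated. Single-point screens at 30 μM, n = 3; mean ± SEM.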

Mus musculus [3] = assay: Antithrombotic activity in Swiss albino mouse assessed as protection against collagen-epinephrine induced pulmonary thromboembolism at 170 umol/kg, po measured upto 5 hrs; assay type: functional; in short: as §1
Mus musculus [4] = assay: Toxicity in Swiss albino mouse assessed as bleeding time at 170 umol/kg, po administered as single dose measured up to 24 hrs (reference value: 3.5 +/- 0.3 mins); assay type: organism-based; details: in vivo
Mus musculus [5] = assay: Antithrombotic activity in ferric chloride-induced Swiss albino mouse arterial thrombosis model assessed as time to occlusion at 170 umol/kg, po; assay type: functional, organism-based
Aorta = assay: Inhibition of U46619-induced vasocontraction in Sprague-Dawley rat thoracic aoritc rings at 100 nM (reference value: 89.8 +/- 8.5%); assay type: functional; design: scale not given: the % may be the effect or the level left
[6] = Antiplatelet activity in human platelet rich plasma assessed as inhibition of U46619-induced platelet aggregation at 30 uM preincubated for 5 mins followed by U46619 stimulation by turbidimetry; assay type: functional; in short: as §2

Compound	Activity (Mus musculus [1])	inhibition at 30 µM [2]	further results
COc1ccc(CN2C(=O)CC[C@H]2C(=O)N2CC3CC(CN(Cc4ccccc4)C3)C2)cc1	30%	10%	
CC(C)(C)OC(=O)N1CC2CC(C1)CN(C(=O)[C@@H]1CCC(=O)N1Cc1cccc3ccccc13)C2	30%	11%	
O=C(c1ccccc1)N1CC2CC(C1)CN(C(=O)[C@@H]1CCC(=O)N1Cc1ccccc1Br)C2	60%	25.6%	
CC(=O)Oc1ccccc1C(=O)O [ASPIRIN]			Activity (Mus musculus [3]): 40%; Time (Mus musculus [4]): 6.6 min; Activity (Mus musculus [5]): inactive
O=C(O)CCC/C=C\C[C@@H]1[C@H](CNNC(=O)Nc2ccccc2)[C@H]2CC[C@@H]1O2			Activity (Aorta): 8.4%
Cc1ccc(S(=O)(=O)N2CC3CC(CN(C(=O)[C@@H]4CCC(=O)N4Cc4ccccc4Br)C3)C2)cc1	55%	16.8%	
Cc1ccc(CN2C(=O)CC[C@H]2C(=O)N2CC3CC(CN(Cc4ccc(Br)cc4)C3)C2)cc1	50%	61%	inhibition at 30 µM [6]: 52%
COc1ccc(CN2C(=O)CC[C@H]2C(=O)N2CC3CC(CN(C(=O)OC(C)(C)C)C3)C2)cc1	45%	10%	
CC(C)(C)OC(=O)N1CC2CC(C1)CN(C(=O)[C@@H]1CCC(=O)N1Cc1ccccc1Br)C2	50%	2%	
O=C([C@@H]1CCC(=O)N1S(=O)(=O)c1ccccc1)N1CC2CC(CN(Cc3ccccc3)C2)C1	30%	29%	
CC(C)(C)OC(=O)N1CC2CC(C1)CN(C(=O)[C@@H]1CCC(=O)N1Cc1ccccc1)C2	40%	6%	
CC(C)(C)OC(=O)N1CC2CC(C1)CN(C(=O)[C@@H]1CCC(=O)N1Cc1c(Cl)cccc1Cl)C2	30%	3%	
